MrgX1 agonist – human MrgX1 receptor agonism, primary screen; Q96LB2; MrgX1-HEK293 cells, Fluo-4 calcium fluorescence, agonist mode; stronger effect = higher value; B-score at 10 µM; 310,000 tested, 0.44% active; AID 588627;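 active = calcium response B-score plate-corrected fluorescence ratio at least 3 library SD, with starting fluorescence B-score inside 5 SD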
Target sequence (Q96LB2 whole entry, looked up): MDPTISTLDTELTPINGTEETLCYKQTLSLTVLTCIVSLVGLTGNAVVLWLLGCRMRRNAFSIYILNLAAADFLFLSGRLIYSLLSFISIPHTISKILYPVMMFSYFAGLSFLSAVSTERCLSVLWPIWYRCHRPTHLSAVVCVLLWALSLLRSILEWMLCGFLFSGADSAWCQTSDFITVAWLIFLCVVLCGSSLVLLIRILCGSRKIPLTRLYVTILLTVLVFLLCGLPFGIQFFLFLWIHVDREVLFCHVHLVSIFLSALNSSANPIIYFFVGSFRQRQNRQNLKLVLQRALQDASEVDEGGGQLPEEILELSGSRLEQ
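Material – MrgX1-expressing HEK293 cells · Input – 15,000 cells seeded per well · Dosing – compound as first of three additions · Times – overnight seeding, then 1 h dark dye loading · Measured by – kinetic Fluo-4 NW fluorescence of intracellular calcium · Read-out – B-scored fluorescence response ratio · Benchmarks – positive and negative control wells on each plate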
RGS4 pot – potentiators or activators of RGS4 | B-score at 10 µM | HEK293 M3R/inducible RGS4, carbachol calcium flux Fluo4; stronger effect = lower value | 310,000 tested, 0.92% active;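 active = B-score of the integrated calcium signal more than 4 SD below the library mean, with starting fluorescence not abnormally high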;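 note: negative B-score means reduced calcium response which marks RGS4 activation or potentiation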
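Assay system: Inducible-RGS4 HEK293 cells carrying M3 receptor | Schedule: Compound preincubation 20 min at room temperature before agonist | Signal: Kinetic calcium fluorescence imaging with Fluo4-AM dye, 2 µM | Read-out basis: B score from integrated fluorescence ratio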
MrgX1 allo act – human MrgX1 positive allosteric modulation, primary screen; MrgX1-HEK293, Fluo-4 calcium flux, FDSS; stronger effect = higher value; B-score at 10 µM; 310,000 tested, 0.63% active;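 active = plate-corrected calcium response at least 3 library SD above typical, normal starting fluorescence, not activating the receptor alone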;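 note: compound read alongside a low EC10 to EC30 dose of BAM8-22 agonist; peak minus trough fluorescence over baseline measured at the second addition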
RGS4 inh – inhibitors of human RGS4 | HEK293 M3R/RGS4 inducible, Fluo-4 calcium flux; stronger effect = higher value; triggered by carbachol at its EC20 | B-score at 10 µM | 310,000 tested, 0.45% active | AID 463165;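 active = B-score, a plate-corrected calcium signal, over three deviations above library mean, with baseline fluorescence within five deviations of library mean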;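 note: RGS4 expression induced by doxycycline in cells with stable M3 receptor; B-score is computed from the integrated fluorescence ratio over baseline after carbachol; higher B-score means a larger calcium signal and so more RGS4 inhibition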
Target sequence (P49798 whole entry, looked up): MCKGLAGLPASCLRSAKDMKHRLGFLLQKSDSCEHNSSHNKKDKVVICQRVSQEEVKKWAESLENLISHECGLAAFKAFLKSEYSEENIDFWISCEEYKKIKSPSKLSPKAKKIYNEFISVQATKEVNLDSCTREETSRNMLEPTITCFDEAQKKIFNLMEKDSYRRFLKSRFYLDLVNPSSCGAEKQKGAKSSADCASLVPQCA
MrgX1 antagonist – human MrgX1 receptor antagonism, primary screen. Q96LB2. B-score at 10 µM. MRGX1-HEK293 calcium flux, Fluo-4, BAM8-22 antagonism; stronger effect = lower value. 310,000 tested, 1.3% active. AID 588676;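 active = calcium-response B-score plate-corrected more than 3 library SD below zero, starting fluorescence within 5 deviations, no agonist response on first addition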;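 note: peak minus trough fluorescence over baseline after final BAM8-22 challenge near maximal dose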
MrgX1 ant reconf – confirmation of human MrgX1 receptor antagonists; shares compounds with MrgX1 antagonist; MrgX1-HEK293, BAM8-22 calcium flux, Fluo-4; stronger effect = lower value; 2,300 tested, 19% active; remaining BAM8-22 calcium response % of control (stronger effect = lower value), % at 10 µM;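 active = remaining agonist calcium response no higher than 100% minus 3 SD of agonist-only control wells, with starting fluorescence near control levels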;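 note: agonist BAM8-22 given at a near maximal EC90 to ECmax level; peak minus minimum fluorescence divided by baseline after agonist addition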
HEK293 Ca flux – MrgX1 antagonist counter-screen hit in parental HEK293 cells | shares compounds with MrgX1 antagonist | Fluo-4 calcium fluorescence, FDSS | fluorescence ratio F(max-min)/F0 at 10 µM | 4,000 tested, 2% active;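 active = duplicate-averaged calcium fluorescence ratio at least three times the standard deviation of buffer wells, a nonspecific response in parental cells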
HEK293 Ca counter – counter-screen for MrgX1 allosteric activators: effect in parental HEK293 cells | parental HEK293 calcium flux, Fluo-4 fluorescence ratio; stronger effect = higher value | 4,000 tested, 0.4% active | fluorescence ratio F(max-min)/F0 at 10 µM | shares compounds with MrgX1 antagonist;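 active = calcium fluorescence ratio, averaged over duplicates, at least 3 SD of the buffer-well ratio, meaning a nonspecific response in receptor-free cells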;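 note: untransfected parental HEK293 lacking MrgX1 used as counterscreen for MrgX1 allosteric activators; fluorescence change taken during the second addition on a kinetic imager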
HEK293 Ca cntr2 – MrgX1 activator counter-screen hit in parental HEK293 cells. fluorescence ratio F(max-min)/F0 at 10 µM. 4,000 tested, 8.7% active. Fluo-4 calcium fluorescence (FDSS); stronger effect = higher value. shares compounds with MrgX1 antagonist. AID 624115;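 active = calcium fluorescence ratio at least three times the spread of buffer wells, meaning a non-specific response in parental cells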
Numbers without * were called inactive. Compounds with a hit are over-represented: about 3.5% of the library has one in this group of screens.

`CCOC(=O)N1CCC(N2CCN(c3cc(C)ccc3C)CC2)CC1` gave MrgX1 agonist inactive, RGS4 pot inactive, MrgX1 allo act inactive, RGS4 inh inactive, MrgX1 antagonist -8.8*, MrgX1 ant reconf inactive, HEK293 Ca flux inactive, HEK293 Ca counter inactive and HEK293 Ca cntr2 inactive.
Screening O=C(CCS(=O)(=O)c1ccccc1Cl)NCCC1=CCCCC1 returned MrgX1 agonist inactive, RGS4 pot inactive, MrgX1 allo act inactive, RGS4 inh inactive and MrgX1 antagonist inactive.
O=C(COC(=O)c1cccs1)c1ccc2ccccc2c1 was read as MrgX1 agonist inactive, RGS4 pot inactive, MrgX1 allo act inactive, RGS4 inh inactive, MrgX1 antagonist -5.6*, MrgX1 ant reconf inactive, HEK293 Ca flux inactive, HEK293 Ca counter inactive and HEK293 Ca cntr2 inactive.
`Cc1c(C(=O)N2CCN(Cc3ccc4c(c3)OCO4)CC2)sc2ncnc(N3CCN(c4ccccc4)CC3)c12` gave MrgX1 agonist inactive, RGS4 pot inactive, MrgX1 allo act inactive, RGS4 inh inactive, MrgX1 antagonist -10*, MrgX1 ant reconf 60%*, HEK293 Ca flux inactive, HEK293 Ca counter inactive and HEK293 Ca cntr2 inactive.
For Cn1c(=O)[nH]c(=O)c2c1nc(N1CCOCC1)n2CC(=O)c1ccccc1 the results were MrgX1 agonist inactive, RGS4 pot inactive, MrgX1 allo act inactive, RGS4 inh inactive and MrgX1 antagonist inactive.
O=C(Nc1cccnc1)C1CCN(S(=O)(=O)c2ccc(Cl)cc2)CC1 was read as MrgX1 agonist inactive, RGS4 pot inactive, MrgX1 allo act inactive, RGS4 inh inactive, MrgX1 antagonist -7.9*, MrgX1 ant reconf inactive, HEK293 Ca flux inactive, HEK293 Ca counter inactive and HEK293 Ca cntr2 inactive.
O=C(CNC(=O)C1CCCCC1)Nc1ccccc1 was read as MrgX1 agonist inactive, RGS4 pot inactive, MrgX1 allo act inactive, RGS4 inh inactive and MrgX1 antagonist inactive.
For O=C(Nc1ccccc1F)c1ccc(C(=O)c2ccccc2)cc1 the results were MrgX1 agonist inactive, RGS4 pot inactive, MrgX1 allo act inactive, RGS4 inh inactive, MrgX1 antagonist -5.6*, MrgX1 ant reconf 84%*, HEK293 Ca flux inactive, HEK293 Ca counter inactive and HEK293 Ca cntr2 inactive.
`CCCCOc1ccc(NC(=O)CSc2cccc3cccnc23)cc1` gave MrgX1 agonist inactive, RGS4 pot inactive, MrgX1 allo act inactive, RGS4 inh inactive, MrgX1 antagonist -6.7*, MrgX1 ant reconf inactive, HEK293 Ca flux inactive, HEK293 Ca counter inactive and HEK293 Ca cntr2 inactive.
For CCOC(=O)c1sc(NC(=S)NC(=O)c2cccc(Cl)c2)c(C(=O)OCC)c1C the results were MrgX1 agonist inactive, RGS4 pot inactive, MrgX1 allo act inactive, RGS4 inh inactive, MrgX1 antagonist -4.9*, MrgX1 ant reconf inactive, HEK293 Ca flux inactive, HEK293 Ca counter inactive and HEK293 Ca cntr2 inactive.
Screening O=C(CSc1nnc2ccc(-c3ccccn3)nn12)NCCc1ccccc1 returned MrgX1 agonist inactive, RGS4 pot inactive, MrgX1 allo act inactive, RGS4 inh inactive, MrgX1 antagonist -13*, MrgX1 ant reconf 84%*, HEK293 Ca flux inactive, HEK293 Ca counter inactive and HEK293 Ca cntr2 inactive.
CCCN(c1ccccc1C(=O)O)S(=O)(=O)c1ccc2c(c1)n(C)c(=O)n2C was read as MrgX1 agonist inactive, RGS4 pot inactive, MrgX1 allo act inactive, RGS4 inh inactive and MrgX1 antagonist inactive.
For COc1cc(/C=C2/C(=O)N(c3ccccc3)N=C2C)ccc1OS(=O)(=O)c1ccccc1 the results were MrgX1 agonist inactive, RGS4 pot inactive, MrgX1 allo act inactive, RGS4 inh inactive and MrgX1 antagonist inactive.
Cn1c(SCC(=O)c2cc(Cl)c(Cl)s2)nnc1-c1ccco1 was read as MrgX1 agonist inactive, RGS4 pot inactive, MrgX1 allo act inactive, RGS4 inh inactive, MrgX1 antagonist -4.8*, MrgX1 ant reconf inactive, HEK293 Ca flux inactive, HEK293 Ca counter inactive and HEK293 Ca cntr2 inactive.
`O=C(CNC(=O)C1CCCCC1)NC1CCCCC1` gave MrgX1 agonist inactive, RGS4 pot inactive, MrgX1 allo act inactive, RGS4 inh inactive, MrgX1 antagonist -4.7*, MrgX1 ant reconf inactive, HEK293 Ca flux inactive, HEK293 Ca counter inactive and HEK293 Ca cntr2 inactive.
`Brc1ccc(CNc2cc3c(cc2Br)OCCO3)cc1` gave MrgX1 agonist inactive, RGS4 pot inactive, MrgX1 allo act inactive, RGS4 inh inactive, MrgX1 antagonist -4.5*, MrgX1 ant reconf inactive, HEK293 Ca flux inactive, HEK293 Ca counter inactive and HEK293 Ca cntr2 inactive.
Screening COc1ccc(CC(=O)N/N=C(/C)c2ccco2)cc1 returned MrgX1 agonist inactive, RGS4 pot inactive, MrgX1 allo act inactive, RGS4 inh inactive and MrgX1 antagonist inactive.
Screening CCn1c(CSc2nc(C)cs2)nc2cc(S(=O)(=O)N(C)C)ccc21 returned MrgX1 agonist inactive, RGS4 pot inactive, MrgX1 allo act inactive, RGS4 inh inactive, MrgX1 antagonist -4.6*, MrgX1 ant reconf inactive, HEK293 Ca flux inactive, HEK293 Ca counter inactive and HEK293 Ca cntr2 inactive.
Screening Cc1ccccc1OCC(=O)Nc1ccc2c(c1)n(C)c(=O)n2C returned MrgX1 agonist inactive, RGS4 pot inactive, MrgX1 allo act inactive, RGS4 inh inactive and MrgX1 antagonist inactive.
CC(NC(=O)NC(N)=O)(C(F)(F)F)C(F)(F)F was read as MrgX1 agonist inactive, RGS4 pot inactive, MrgX1 allo act inactive, RGS4 inh inactive, MrgX1 antagonist -5.2*, MrgX1 ant reconf inactive, HEK293 Ca flux inactive, HEK293 Ca counter inactive and HEK293 Ca cntr2 inactive.

Source: PubChem (Johns Hopkins Ion Channel Center)
